Key:
[1] = Selectivity for rat alpha-4-beta-2 nACHR over alpha3beta4 nACHR expressed in human HEK293 cells; format: cell-based
Summary of the method: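 Ki ratio (α3β4/α4β2), taken from competition binding Ki values measured on membrane homogenates of stably transfected cells expressing the respective nAChR subtypes.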

[2] = molecular target: T1, Neuronal acetylcholine receptor; alpha4/beta2 (Rattus norvegicus, UniProt P09483+P12390); experiment: Displacement of [3H]epibatidine from rat alpha-4-beta-2 nACHR expressed in human HEK293 cells at 10 uM; format: cell-based
T1 sequence (P09483 whole entry): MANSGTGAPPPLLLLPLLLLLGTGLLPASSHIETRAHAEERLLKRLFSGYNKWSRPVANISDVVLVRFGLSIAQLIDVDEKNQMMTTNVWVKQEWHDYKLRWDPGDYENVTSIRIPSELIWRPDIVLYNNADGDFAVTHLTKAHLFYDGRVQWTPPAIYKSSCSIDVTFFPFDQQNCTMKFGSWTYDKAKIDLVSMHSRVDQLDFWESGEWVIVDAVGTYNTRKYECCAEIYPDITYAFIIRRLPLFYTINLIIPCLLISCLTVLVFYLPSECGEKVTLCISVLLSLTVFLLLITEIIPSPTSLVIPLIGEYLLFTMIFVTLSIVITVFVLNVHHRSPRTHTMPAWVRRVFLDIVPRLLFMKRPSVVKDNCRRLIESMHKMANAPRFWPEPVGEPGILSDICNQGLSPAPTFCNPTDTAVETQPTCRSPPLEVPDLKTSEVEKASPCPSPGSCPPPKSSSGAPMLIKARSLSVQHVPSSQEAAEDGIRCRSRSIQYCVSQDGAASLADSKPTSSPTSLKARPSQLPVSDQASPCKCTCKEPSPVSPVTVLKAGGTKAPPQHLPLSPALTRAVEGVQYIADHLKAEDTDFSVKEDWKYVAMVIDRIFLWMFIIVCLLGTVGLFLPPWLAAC
T1 sequence (P12390 whole entry): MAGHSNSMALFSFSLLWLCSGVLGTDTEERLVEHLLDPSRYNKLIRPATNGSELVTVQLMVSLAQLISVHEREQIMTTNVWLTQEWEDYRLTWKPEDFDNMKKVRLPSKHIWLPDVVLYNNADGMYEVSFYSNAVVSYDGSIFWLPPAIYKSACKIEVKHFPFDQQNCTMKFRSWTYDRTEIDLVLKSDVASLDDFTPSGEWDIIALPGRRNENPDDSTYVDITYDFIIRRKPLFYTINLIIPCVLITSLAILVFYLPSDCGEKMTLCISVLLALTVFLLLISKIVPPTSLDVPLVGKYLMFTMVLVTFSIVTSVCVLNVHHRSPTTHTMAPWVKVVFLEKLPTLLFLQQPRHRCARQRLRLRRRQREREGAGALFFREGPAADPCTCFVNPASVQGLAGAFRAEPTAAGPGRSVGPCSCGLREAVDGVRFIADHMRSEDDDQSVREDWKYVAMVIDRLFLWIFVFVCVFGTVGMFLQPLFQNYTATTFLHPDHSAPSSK

[3] = molecular target: T2, Neuronal acetylcholine receptor; alpha4/beta4 (Rattus norvegicus, UniProt P09483+P12392); experiment: Displacement of [3H]epibatidine from rat alpha-4-beta-4 nACHR expressed in human HEK293 cells at 10 uM; format: cell-based
T2 sequence (P09483 whole entry): as the sequence (P09483 whole entry) above
T2 sequence (P12392 whole entry): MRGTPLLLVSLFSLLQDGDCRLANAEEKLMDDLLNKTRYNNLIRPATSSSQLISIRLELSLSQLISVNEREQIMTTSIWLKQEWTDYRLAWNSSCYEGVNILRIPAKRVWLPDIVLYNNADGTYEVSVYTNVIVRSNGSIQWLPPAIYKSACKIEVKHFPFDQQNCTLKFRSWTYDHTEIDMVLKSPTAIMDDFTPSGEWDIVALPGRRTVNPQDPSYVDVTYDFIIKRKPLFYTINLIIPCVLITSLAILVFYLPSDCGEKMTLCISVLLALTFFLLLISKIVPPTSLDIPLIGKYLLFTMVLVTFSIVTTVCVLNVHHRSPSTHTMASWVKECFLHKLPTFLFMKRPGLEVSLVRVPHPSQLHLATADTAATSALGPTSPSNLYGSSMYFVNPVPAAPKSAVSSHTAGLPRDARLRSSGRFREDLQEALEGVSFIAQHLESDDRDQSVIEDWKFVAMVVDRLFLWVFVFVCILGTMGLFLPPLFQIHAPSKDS

[4] = molecular target: T3, Neuronal acetylcholine receptor; alpha2/beta4 (Rattus norvegicus, UniProt P12389+P12392); experiment: Displacement of [3H]epibatidine from rat alpha-2-beta-4 nACHR expressed in human HEK293 cells at 10 uM; format: cell-based
T3 sequence (P12389 whole entry): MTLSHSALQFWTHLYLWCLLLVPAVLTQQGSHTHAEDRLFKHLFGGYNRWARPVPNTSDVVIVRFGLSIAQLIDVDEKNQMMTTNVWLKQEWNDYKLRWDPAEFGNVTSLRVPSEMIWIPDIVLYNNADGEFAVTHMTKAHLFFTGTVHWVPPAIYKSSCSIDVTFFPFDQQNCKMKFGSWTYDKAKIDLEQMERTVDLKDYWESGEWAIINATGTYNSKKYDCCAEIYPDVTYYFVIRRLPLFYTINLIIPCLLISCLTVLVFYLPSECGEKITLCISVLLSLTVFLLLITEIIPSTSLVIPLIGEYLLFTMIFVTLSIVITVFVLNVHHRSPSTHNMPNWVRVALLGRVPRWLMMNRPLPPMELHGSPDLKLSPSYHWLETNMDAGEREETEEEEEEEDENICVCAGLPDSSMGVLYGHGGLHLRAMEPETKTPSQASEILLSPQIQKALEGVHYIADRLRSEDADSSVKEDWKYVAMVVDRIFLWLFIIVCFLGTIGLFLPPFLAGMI
T3 sequence (P12392 whole entry): as the sequence (P12392 whole entry) above

[5] = molecular target: T4, Neuronal acetylcholine receptor; alpha3/beta4 (Rattus norvegicus, UniProt P04757+P12392); experiment: Displacement of [3H]epibatidine from rat alpha-3-beta-4 nACHR expressed in human HEK293 cells at 10 uM; format: cell-based
T4 sequence (P04757 whole entry): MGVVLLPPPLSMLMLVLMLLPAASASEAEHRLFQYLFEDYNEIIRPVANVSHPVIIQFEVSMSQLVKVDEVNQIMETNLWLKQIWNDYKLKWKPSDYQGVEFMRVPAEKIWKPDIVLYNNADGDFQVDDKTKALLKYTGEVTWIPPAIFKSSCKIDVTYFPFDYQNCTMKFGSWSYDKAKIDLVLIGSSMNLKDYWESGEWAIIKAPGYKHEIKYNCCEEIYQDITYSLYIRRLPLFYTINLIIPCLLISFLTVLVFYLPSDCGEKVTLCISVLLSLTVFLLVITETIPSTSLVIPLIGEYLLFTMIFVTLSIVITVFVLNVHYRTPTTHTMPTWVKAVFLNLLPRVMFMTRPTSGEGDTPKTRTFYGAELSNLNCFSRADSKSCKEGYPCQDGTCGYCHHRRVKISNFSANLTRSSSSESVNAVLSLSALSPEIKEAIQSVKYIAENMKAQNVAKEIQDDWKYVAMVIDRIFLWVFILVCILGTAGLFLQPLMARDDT
T4 sequence (P12392 whole entry): as the sequence (P12392 whole entry) above

[6] = molecular target: Neuronal acetylcholine receptor; alpha3/beta2 (Rattus norvegicus, UniProt P04757+P12390); experiment: Displacement of [3H]epibatidine from rat alpha-3-beta-2 nACHR expressed in human HEK293 cells at 10 uM; format: cell-based
Neuronal acetylcholine receptor; alpha3/beta2, sequence (P04757 whole entry): as the sequence (P04757 whole entry) above
Neuronal acetylcholine receptor; alpha3/beta2, sequence (P12390 whole entry): as the sequence (P12390 whole entry) above

[7] = Displacement of [3H]epibatidine from rat […] nACHR expressed in human HEK293 cells at 10 uM; format: cell-based
[8] = molecular target: T5, Neuronal acetylcholine receptor; alpha2/beta2 (Rattus norvegicus, UniProt P12389+P12390); experiment: Displacement of [3H]epibatidine from rat alpha2beta2 nACHR expressed in human HEK293 cells at 10 uM; format: cell-based
T5 sequence (P12389 whole entry): as the sequence (P12389 whole entry) above
T5 sequence (P12390 whole entry): as the sequence (P12390 whole entry) above

[9] = molecular target: T5, Neuronal acetylcholine receptor; alpha2/beta2; experiment: Displacement of [3H]epibatidine from rat alpha-2-beta-2 nACHR expressed in human HEK293 cells; format: cell-based
Summary of the method: (§1)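 Competition binding in membrane homogenates of stably transfected cells expressing each nAChR subtype, with Ki values derived from displacement.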

[10] = molecular target: T4, Neuronal acetylcholine receptor; alpha3/beta4; experiment: Displacement of [3H]epibatidine from rat alpha3beta4 nACHR expressed in human HEK293 cells; format: cell-based; summary of the method: as §1
[11] = molecular target: T1, Neuronal acetylcholine receptor; alpha4/beta2; experiment: Displacement of [3H]epibatidine from rat forebrain alpha4beta2 nACHR
Summary of the method: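 Competition binding was run on rat forebrain membrane homogenates.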

[12] = molecular target: T2, Neuronal acetylcholine receptor; alpha4/beta4; experiment: Displacement of [3H]epibatidine from rat alpha-4-beta-4 nACHR expressed in human HEK293 cells; format: cell-based; summary of the method: as §1
[13] = molecular target: T3, Neuronal acetylcholine receptor; alpha2/beta4; experiment: Displacement of [3H]epibatidine from rat alpha-2-beta-4 nACHR expressed in human HEK293 cells; format: cell-based; summary of the method: as §1
[14] = molecular target: T6, Neuronal acetylcholine receptor; alpha4/beta2 (Rattus norvegicus) (UniProt P09483+P12390); experiment: Inhibition of nicotine-stimulated response at rat alpha-4-beta-2 nACHR at 100 uM; format: functional
[15] = molecular target: T6, Neuronal acetylcholine receptor; alpha4/beta2 (Rattus norvegicus); experiment: Efficacy at rat alpha4beta2 nACHR by rubidium efflux assay; format: functional
[16] = molecular target: Neuronal acetylcholine receptor; alpha3/beta4 (Rattus norvegicus) (UniProt P04757+P12392); experiment: Efficacy at rat alpha3beta4 nACHR expressed in human HEK293 cells by rubidium efflux assay relative to nicotine; format: functional, cell-based
Summary of the method: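 Agonist-stimulated 86Rb+ efflux in KXα3β4R2 cells stably expressing rat α3β4 nAChRs. Mean ± standard error of three independent experiments, each in quadruplicate.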

Row | SMILES | Ratio [1] | Ki [2] [µM] | Ki [3] [µM] | Ki [4] [µM] | Ki [5] [µM] | Ki [6] [µM] | Ki [7] [µM] | also measured
1 | CCC(=O)[C@H]1C2CNCC(C2)c2cccc(=O)n21 (single isomer, unassigned) | 18 |  |  |  |  |  |  | 
2 | CCCCc1ccc(-c2ccc3n(c2=O)CC2CNCC3C2)cc1 (single isomer, unassigned) | 17 |  |  |  |  |  |  | 
3 | CN1CCCC(Cn2ccccc2=O)C1 (centres undefined) |  | 0.98 | 2.6 | 180 | 160 | 6 | 76 | Ki [8]: 19 µM
4 | O=c1ccccn1CC1CCN(Cc2ccccc2)CC1 |  | 1.3 | 4.5 | 440 | 620 | 7.3 | 470 | Ki [8]: 26 µM
5 | O=c1ccccn1CC1CCCNC1 (centres undefined) |  | 1.78 | 5.55 | 159 | 535 | 18.7 | 253 | Ki [8]: 4.63 µM
6 | O=c1cccc2n1C[C@@H]1CNC[C@H]2C1 [CYTISINICLINE] | 144 |  |  |  |  |  |  | Ki [9]: 0.00107 µM; Ki [10]: 0.217 µM; Ki [11]: 0.00192 µM; Ki [12]: 0.0021 µM; Ki [13]: 0.00541 µM
7 | O=c1c(-c2ccc(F)cc2)ccc2n1CC1CNCC2C1 (single isomer, unassigned) | 157 |  |  |  |  |  |  | 
8 | O=c1ccccn1CC1CCNCC1 |  | 1.6 | 5.4 | 80 | 750 | 12 | 87 | 
9 | O=c1ccccn1CC1CCCN(Cc2ccccc2)C1 (centres undefined) |  | 0.54 | 1.4 | 91 | 83 | 4.3 | 54 | Ki [8]: 100 µM
10 | Cc1cc2n(c(=O)c1)CC1CNCC2C1 (racemic) | 3530 |  |  |  |  |  |  | inhibition [14]: > 50%; Ki [11]: 0.02 µM
11 | O=c1cc(CO)cc2n1CC1CNCC2C1 (racemic) | 909 |  |  |  |  |  |  | inhibition [14]: > 50%; Ki [11]: 0.038 µM
12 | Cc1ccc(-c2ccc3n(c2=O)CC2CNCC3C2)s1 (single isomer, unassigned) | 59 |  |  |  |  |  |  | 
13 | C=Cc1ccc2n(c1=O)CC1CNCC2C1 (single isomer, unassigned) |  |  |  |  |  |  |  | Emax [15]: 22%
14 | COC(=O)[C@H]1C2CNCC(C2)c2cccc(=O)n21 (single isomer, unassigned) | 13 |  |  |  |  |  |  | 
15 | CN1CCC[C@H]1c1cccnc1 |  |  |  |  |  |  |  | Emax [15]: 100%; Emax [16]: 100%
